From ChEMBL document CHEMBL1146504, “Resveratrol derivatives and their role as potassium channels modulators” (J Nat Prod, 2004)
Active and inactive are the calls of the source. The calls are words filed in the database; no cut-off is given here.

Legend:
Assay type in all cases: cell-based
[1] = tested on: F11; experiment: Blockade of sodium channel in mouse rat hybrid F11 cells by whole-cell patch clamp technique
How it was run: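 F11 cells (mouse neuroblastoma N18TG-2 × rat DRG hybrid) grown in DMEM with 4.5 g/L glucose and 10% FCS at 37 °C, 5% CO2. Cells were plated and incubated about 24 h before whole-cell recording. Pipette solution was K-aspartate based at pCa 7 with 1 mM MgATP. Compounds came from 300 mM DMSO stocks, with DMSO at 1:2000 final, and were delivered by local perfusion. Capacitance and series resistance were compensated 85–95%.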

[2] = tested on: F11; experiment: Blockade of delayed rectifier potassium channel in mouse rat hybrid F11 cells at 90 uM by whole-cell patch clamp technique
How it was run: (§1)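 F11 cells (mouse neuroblastoma N18TG-2 × rat DRG) grown in DMEM with 4.5 g/L glucose and 10% FCS at 37 °C, 5% CO2, and plated about 24 h before recording. Whole-cell clamp with compensated capacitance and series resistance. Pipette: K-aspartate 130 mM, EGTA 10 mM, MgATP 1 mM, pCa 7. Cells perfused with low-K physiologic solution; step to 60 mV from −60 mV holding; TEA-isolated current. Drug applied by perfusion, DMSO 1:2000 final.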

[3] = tested on: F11; experiment: Blockade of delayed rectifier potassium channel in mouse rat hybrid F11 cells at 36 uM by whole-cell patch clamp technique; how it was run: as §1
[4] = tested on: F11; experiment: Blockade of inward rectifier potassium channel in mouse rat hybrid F11 cells at 36 uM by whole-cell patch clamp technique
[5] = tested on: F11; experiment: Blockade of delayed rectifier potassium channel in mouse rat hybrid F11 cells at 45 uM by whole-cell patch clamp technique; how it was run: as §1
[6] = tested on: F11; experiment: Blockade of inward rectifier potassium channel in mouse rat hybrid F11 cells at 45 uM by whole-cell patch clamp technique

Structure (SMILES) | Activity [2] | also measured
COc1ccc(/C=C\c2cc(O)cc(O)c2)cc1 | 70.4% | Activity [1]: Active
COc1ccc(CCc2cc(O)cc(O)c2)cc1 | 89.4% | Activity [1]: Active
CC(C)=CCOc1cc(O)cc(CCc2ccc(O)cc2)c1 |  | Activity [3]: 55.5%; Activity [4]: 53.7%
Oc1cc(O)cc(CCc2ccc(OCc3ccccc3)cc2)c1 | 89% | 
Oc1ccc(CCc2cc(O)cc(O)c2)cc1 | 52% | 
COc1ccc(CCc2cc(OC)cc(OC)c2)cc1 | 38.6% | 
Oc1ccc(/C=C/c2cc(O)cc(O)c2)cc1 | 42.9% | 
CC(C)=CCc1c(O)cc(CCc2ccc(O)cc2)cc1O |  | Activity [5]: 74%; Activity [6]: 50.1%
COc1cc(O)cc(CCc2ccc(O)cc2)c1 | 69% | 
Oc1cc(CCc2ccc(OCc3ccccc3)cc2)cc(OCc2ccccc2)c1 | 50% | 
c1ccc(COc2ccc(CCc3cc(OCc4ccccc4)cc(OCc4ccccc4)c3)cc2)cc1 | 57% | 
Oc1ccc(CCc2cc(O)cc(OCc3ccccc3)c2)cc1 | 89% | 
